Sampled rows, rich in hits. Any-hit rate of the full collection: about 5.8%.
Cl transport mod – KCC2 (human) Cl- transport modulation; Q9H2X9; KCC2 cells, thallium flux FluoZin-2 fluorescence; B-score of Tl+ flux slope (higher = more flux/activation; lower = inhibition) at 10 µM; 190,000 compounds, 2.2% hits; AID 1456;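 active means thallium flux slope and its plate-corrected score both differing from the plate sample mean at a set confidence after two filtering rounds, in either direction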;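 further: slope of fluorescence scaled to starting intensity during 10 to 20 s after thallium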
ROMK primary – human ROMK K+ channel modulation, primary screen; Tet-inducible ROMK, thallium flux fluorescence; actives lie on both sides; AID 1918; 130,000 compounds, 2% hits; B-score at 10 µM; P48048;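 active means signal ratio slope over the read window, or its plate-corrected B-score, at least 3 SD from the plate mean, either direction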;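 further: B-score of the F/F0 ratio slope over 7 to 12 s after thallium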
WT yeast gro inh – growth inhibition of WT yeast, mitochondrial fusion screen; mitochondrial fusion phenotypic screen, WT strain; inhibition, % at 10 µM; 190,000 compounds, 2.1% hits; in the data active means inhibition above about 58%; tested in S. cerevisiae
14-3-3 Bad PPI – disrupts binding of bovine 14-3-3 zeta to phospho-Bad peptide; P63103; TR-FRET 14-3-3zeta/Dy647-pBad peptide displacement, 1 h; inhibition, % at 21.7 µM; 220,000 compounds, 0.71% hits;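 active means inhibition above about 70%, limit read from the data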;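 further: 0% = full 14-3-3 plus peptide FRET controls and 100% = background without 14-3-3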
RBBP9 inhibitor – blocks human serine hydrolase RBBP9; AID 1515; inhibition, % at 7.94 µM; O75884; recombinant RBBP9, FP-Rh probe fluorescence polarization; 220,000 compounds, 0.2% hits;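 active means inhibition above the campaign mean of all tested compounds plus 3 SD, cut at about 14% in these data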;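 further: plate controls were DMSO wells with RBBP9 for no effect and wells lacking RBBP9 protein for full effect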
Target sequence (O75884 whole entry, looked up): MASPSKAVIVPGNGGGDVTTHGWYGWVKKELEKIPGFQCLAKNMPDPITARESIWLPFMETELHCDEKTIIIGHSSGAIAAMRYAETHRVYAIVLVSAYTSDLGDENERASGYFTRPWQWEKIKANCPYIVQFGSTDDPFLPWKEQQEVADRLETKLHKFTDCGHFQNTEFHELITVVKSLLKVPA
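Controls: DMSO-treated enzyme wells and wells lacking RBBP9 | Material: RBBP9 protein | Technique: Fluorescence polarization | Replication: Single well per compound, no replicates | Buffer or medium: Tris-NaCl-Pluronic buffer, pH 8.0 | Timing: 30 min compound preincubation, 45 min probe labeling, 25 °C | Read-out basis: Percent inhibition from mP, scaled between DMSO and no-protein wells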
p47phox inh – blocks human p47phox regulatory protein of NADPH oxidases | P14598 | p47phox/p22phox peptide binding, fluorescence polarization, 2 h | inhibition, % at 24.7 µM | 220,000 compounds, 0.53% hits | AID 1274;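 active means inhibition above about 30%, limit read from the data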;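 further: 0% = p47phox with labelled peptide and 100% = labelled peptide alone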
Target sequence (P14598 whole entry, looked up): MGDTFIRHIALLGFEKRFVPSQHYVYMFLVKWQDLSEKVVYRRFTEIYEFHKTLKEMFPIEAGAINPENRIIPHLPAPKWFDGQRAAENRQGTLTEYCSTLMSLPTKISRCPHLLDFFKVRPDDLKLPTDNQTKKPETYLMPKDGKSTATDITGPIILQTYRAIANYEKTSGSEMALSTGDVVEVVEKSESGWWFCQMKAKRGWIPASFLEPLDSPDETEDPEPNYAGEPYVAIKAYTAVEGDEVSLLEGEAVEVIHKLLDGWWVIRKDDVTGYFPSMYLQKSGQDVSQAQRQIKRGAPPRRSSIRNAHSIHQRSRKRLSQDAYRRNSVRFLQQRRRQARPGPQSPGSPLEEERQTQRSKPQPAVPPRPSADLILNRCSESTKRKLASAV
ROMK retest – retested hit modulating human ROMK potassium channel; shares compounds with ROMK primary; ROMK thallium flux, fluorescence ratio; active compounds read low; normalized thallium flux (F/F0 slope) at 10 µM; 3,000 compounds, 54% hits;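 active means Flux at 10 µM at least 3 SD below or above vehicle control mean in one or both replicates; inconclusive means no clear call, values can overlap the other calls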
Numbers without * were called inactive; ? = inconclusive; nt = not tested or not shown.

SMILES	Cl transport mod	ROMK primary	WT yeast gro inh	14-3-3 Bad PPI	RBBP9 inhibitor	p47phox inh	ROMK retest
Nc1c([N+](=O)[O-])cc(F)c(N2CCNCC2)c1Br	nt	-3.6*	5	2	-7	6	0.055*
CCCCN1C(=O)NC(=O)C2(Cc3c(nc4ccccn4c3=O)N3CCc4ccccc4C32)C1=O (stereo not given)	0.16	-1.3	21	-11	-11	-18	nt
COc1ccccc1CCNC1CCC(C(C)(C)C)CC1 (stereo not given)	-0.04	-5.8*	13	0	-7	-6	0.059*
O=C1NC(=O)C(=Cc2ccc3c(c2)OCO3)C(=O)N1	0.63	-0.53	-12	-17	-7	-13	nt
CCOc1ccc(N2C(=O)NC(=O)/C(=C\c3ccc(N4CCCCC4)o3)C2=O)cc1	-1.1	nt	-3	-7	0	-47	0.044*
Nc1ccccc1C(=O)OCC(=O)c1ccc2c(c1)OCCO2	nt	0.74	-3	16	-6	0	nt
O=C(CF)NC(NC(=S)Nc1ccccc1O)C(Cl)(Cl)Cl (stereo not given)	1.4	-0.97	37	-8	-6	-11	nt
CCOc1cc(CNCCc2c[nH]c3ccccc23)cc(Cl)c1OC	-0.21	-3.2*	10	-10	-4	0	0.061*
CCCCCCn1c(=O)c(C(=O)Nc2nnc(C)s2)c(O)c2ccccc21	nt	-0.01	36	-8	-6	5	nt
CCOC(=O)C(=CNc1ccc(C(O)(C(=O)OCC)C(F)(F)F)cc1C)C(=O)OCC (stereo not given)	-1.1	nt	1	-15	-6	2	nt
Nc1ccccc1-[n+]1c(-c2ccccc2)cc(-c2ccccc2)cc1-c1ccccc1	-0.61	nt	nt	0	0	1	0.062*
OC(c1cccc(Cl)c1)(c1cccc(Cl)c1)C1CN2CCC1CC2 (stereo not given)	0.2	-4.5*	-16	-7	-7	-21	0.052*
Oc1ccc2ccccc2c1CN1CC=C(c2ccccc2)CC1	-0.041	0.47	-8	-14	-9	-6	nt
CN(C)c1ccc(C(=O)c2ccc(N(C)C)cc2)cc1	0.014	1.9	2	-1	-7	-9	nt
Cn1c(O)c(C=Nc2ccccc2-c2ccccc2)c(=O)n(C)c1=O	-1.2	0.18	nt	-1	-5	5	nt
CCNCCNc1ccc([N+](=O)[O-])c2cccnc12	nt	nt	nt	-3	8	-11	nt
CC(c1ccccc1)n1cncc1C(=O)O (stereo not given)	-2.5	nt	-13	1	0	-6	nt
CCNC(=O)[C@H]1O[C@@H](n2cnc3c(N)ncnc32)[C@H](O)[C@@H]1O	-1.4	nt	-2	-2	-12	-3	nt
O=C1NC(=O)N(c2ccccc2)C(=O)/C1=C/C=C/c1ccco1	-1.4	-9.6*	nt	1	-11	-47	0.046*
Cc1ccc(-n2c(O)c(/C=N/N3CCCCC3c3cccnc3)c(=O)[nH]c2=S)cc1 (stereo not given)	0.99	0.7	2	-5	0	-217	nt
CC12CN3CCN(CC(C3)C1O)C2 (stereo not given)	-3.1	nt	0	-1	-6	0	0.077
CN(C)c1ccc(/C=C/[N+](=O)[O-])cc1	-2.1	-4.1*	-3	-7	1	43*	0.037*
Cc1cccc(N2C(=O)NC(=O)/C(=C\C=C\c3ccco3)C2=O)c1	-1.7	-14*	nt	1	0	-32	0.046*
NC(=O)c1cn(C2OC(CO)C(O)C2O)c2ncnc(N)c12 (stereo not given)	0.13	4*	14	9	-10	-1	0.092
CCCCCCC(=O)c1c(O)n(-c2ccccc2OC)c(=O)[nH]c1=O	-0.18	0.38	-11	-6	0	-17	nt
SMILES	Cl transport mod	ROMK primary	WT yeast gro inh	14-3-3 Bad PPI	RBBP9 inhibitor	p47phox inh	ROMK retest
C/C(=C\c1ccc(N(C)C)cc1)[N+](=O)[O-]	0.48	-3.7*	-9	-3	-2	11	0.051*
CCC(=NCc1ccco1)c1c(O)n(C2CCCCC2)c(=O)[nH]c1=O	nt	-4*	18	-9	-2	-21	0.054*
CN1c2ccc([N+](=O)[O-])cc2CC2(C(=O)NC(=O)N(c3ccc(Br)cc3)C2=O)C1c1ccccc1 (stereo not given)	-1.8	nt	9	3	-8	-12	0.072
O=C1NC(=O)C(=Cc2coc3ccc(O)cc3c2=O)C(=O)N1	nt	nt	nt	3	6	-29	0.043*
O=C1NC(=O)N(c2ccc3c(c2)OCO3)C(=O)/C1=C/c1ccc(N2CCCC2)o1	-4.2	nt	-6	-5	-4	-71	nt
Cn1c(O)c(/C=C/C=Nc2ccccc2)c(=O)n(C)c1=O	-1.5	nt	2	3	-6	-3	0.051*
Cc1ccc(-n2cc(CNC(C)Cc3cnccn3)c(-c3cccc(C)c3)n2)cc1 (stereo not given)	nt	-3.6*	66*	-7	-4	-4	0.06*
CC1CCC(C(C)C)C(OC(=O)Cn2c(COc3ccccc3)[n+](C)c3ccccc32)C1 (stereo not given)	0.017	-8.8*	nt	11	-7	11	0.037*
Oc1cccc(/C=N/NP(=S)(c2ccccc2)c2ccccc2)c1	0.21	1.1	16	-16	-8	-11	nt
CCN(CC)S(=O)(=O)c1cc(NC(=O)C(C)N2CC=C(c3ccccc3)CC2)ccc1C (stereo not given)	0.86	nt	24	16	-5	-3	nt
Cc1ccc(N2C(=O)NC(=O)/C(=C\C=C\c3ccco3)C2=O)cc1	-1.4	nt	nt	-1	-1	-52	nt
Nc1ccc(S(=O)(=O)N2CCCCC2c2cccnc2)cc1 (stereo not given)	nt	nt	4	-7	0	-13	nt
COc1cccc(C(=O)N2CCC3(CC2)OCCO3)c1	0.72	0.33	nt	0	-1	-7	nt
O=C(Cc1ccccc1)Oc1cccc(-n2cnnn2)c1	-1.1	-0.0098	-9	-6	-5	-8	nt
Cc1[nH]c2c(C(F)(F)F)cccc2c1CCN	-0.099	-0.88	-5	5	-2	-11	nt
CCOC(=O)c1nc2ccccc2c(=O)n1-c1ccc(C)cc1C	-1.4	nt	2	9	-5	-17	nt
Cc1c(CCN)ccc2c1[nH]c1ccccc12	-2.5	-3.2*	nt	4	2	-4	0.066*
O=C1NC(=O)C(=Cc2cn(CCOc3ccc4c(c3)OCO4)c3ccccc23)C(=O)N1	-1.1	-5.6*	-4	31	-1	-149	?
Cc1nonc1OCCNCCNc1ccc([N+](=O)[O-])c2cccnc12	0.28	-5.3*	-1	-12	-4	-2	0.053*
CCOC(=O)c1cc2c(cn1)[nH]c1ccccc12	-1.7	nt	-11	10	-7	-8	?
Clc1ccc2c(c1)C(OC1CN3CCC1CC3)c1ccccc1CS2 (stereo not given)	0.71	nt	22	-26	0	-12	nt
CN(C)C(Cc1ccccc1)C(=O)c1ccccc1 (stereo not given)	-2.1	nt	-9	3	-5	-2	0.081
CCc1nc(N2CCNCC2)c(C#N)c2c1CSC(C)(C)C2	-0.28	-3.7*	-4	-10	-3	-9	0.075
O=C(Cn1ncc2c3ccccc3n(Cc3ccc(F)cc3)c2c1=O)N1CCC2(CC1)OCCO2	0.0085	nt	3	3	-12	-15	nt
Cc1ccc(N2C(=O)NC(=O)/C(=C\C=C\c3ccco3)C2=O)cc1C	0.35	-8.6*	-7	-15	-7	-18	0.039*
CCCC(=O)Nc1ccc(N2CCN(CC)CC2)c(Cl)c1	nt	0.83	2	38	-4	4	nt

Source: PubChem (several laboratories)
